In ChEMBL document CHEMBL1158394, “Diversity-oriented synthesis of furo[3,2-f]chromanes with antimycobacterial activity” (Eur J Med Chem, 2009):
In brackets after ≈: the same amount, converted by molar mass. Activity calls are given as the source filed them. No cut-off for these calls is given here.

Key:
[1] = tested on: Vero; assay: Cytotoxicity against african green monkey Vero cells after 48 hrs by MTT assay; type: cell-based; settings: Chlorocebus sabaeus
In short: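 Vero cells seeded at 10⁵ cells/mL and preincubated 24 h at 37 °C, 5% CO₂; compounds added at various concentrations in 1% DMSO for 48 h; MTT (5 mg/mL solution) then added for 4 h at 37 °C; absorbance at 595 nm; 50% inhibitory concentration by curve fitting; duplicate in two independent experiments.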

[2] = tested on: Escherichia coli; assay: Antibacterial activity against Escherichia coli CIP188631 after 24 hrs by twofold serial dilution method; type: functional, organism-based
In short: (§1)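 LB precultures grown 24 h, diluted 1/1000 and seeded; twofold serial drug dilutions in LB; 37 °C for 24 h; growth read as optical density at 595 nm; 90% inhibitory concentration obtained by curve fitting; tetracycline positive control; duplicate in two independent experiments.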

[3] = tested on: Staphylococcus aureus; assay: Antibacterial activity against Staphylococcus aureus ATCC 6538 after 24 hrs by twofold serial dilution method; type: functional; settings: ATCC 6538, 24 h; in short: as §1
[4] = tested on: Mycobacterium tuberculosis; assay: Antimycobacterial activity against Mycobacterium tuberculosis H37Rv after 6 days by microdilution resazurin assay; type: functional; settings: 144 h
In short: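 The M. tuberculosis H37Rv inoculum is grown in Dubos medium with 10% ADC enrichment. DMSO drug stocks (50 mg/mL) are serially diluted twofold in 96-well plates, with DMSO and isoniazid controls. Plates are sealed and held at 37 °C for 6 days, then 0.01% resazurin is added for another 24 h. MIC95 is taken at >95% growth inhibition, in µg/mL. Duplicate runs in two independent experiments.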

[5] = tested on: Mycolicibacterium smegmatis; assay: Antimycobacterial activity against Mycobacterium smegmatis str. MC2 155 up to 100 ug/mL; type: functional, organism-based
[6] = tested on: Candida tropicalis; assay: Antifungal activity against Candida tropicalis ATCC 66029 after 24 hrs by disk diffusion method; type: functional, organism-based
In short: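 Kirby–Bauer disk diffusion: C. tropicalis suspension spread on solid Sabouraud plates; 6 mm paper discs impregnated with serial dilutions in DMSO placed on plates; inhibition zone diameter measured after 24 h at 30 °C; itraconazole positive control; duplicate in two independent experiments.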

[7] = tested on: Escherichia coli; assay: Genotoxicity in Escherichia coli PQ37 assessed as DNA damage-induced beta-galactosidase release by SOS-chromotest; type: toxicity, organism-based
In short: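 E. coli PQ37 carrying lacZ under control of the SOS gene sfiA; DNA damage induces β-galactosidase, detected by chromogenic reaction with X-gal; duplicate in two independent experiments.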

Structure (SMILES) | IC50 [1] [µg/mL] | Activity [2] | MIC90 [3] [µg/mL] | MIC95 [4] [µg/mL] | Activity [5] | diameter of the inhibition zone (DIZ) [6] | Activity [7]
COC(=N)c1ccc(-c2cc3c4c(c(C)c(C)c3o2)OC(C)(C)CC4)cn1 | 3.6 (≈ 9.88 µM) | inactive | 5 (≈ 13.7 µM) | 0.6 (≈ 1.65 µM) | – | – | –
CC(=O)OCCCc1c(-c2cccnc2)oc2ccc3c(c12)CCC(C)(C)O3 | 17.5 (≈ 46.1 µM) | inactive | – | – | – | – | –
CC1(C)CCc2c(ccc3oc(-c4cccnc4)c(CCCO)c23)O1 | > 25 | inactive | – | 5 (≈ 14.8 µM) | – | – | –
Cc1c2c(c3cc(CCC(=O)N4CCN(C)CC4)oc3c1C)CCC(C)(C)O2 | – | inactive | – | > 10 | – | – | –
NNC(=O)c1ccncc1 [ISONIAZID] | > 500 | inactive | – | 0.25 (≈ 1.82 µM) | – | – | –
CC1(C)C=Cc2c(ccc3c2C2CCCOC2O3)O1 (stereo unspecified) | – | inactive | – | 250 (≈ 968 µM) | – | – | –
Cc1c2c(c3cc(Cc4cccs4)oc3c1C)CCC(C)(C)O2 | – | inactive | – | 12.5 (≈ 38.3 µM) | inactive | – | –
Cc1c2c(c3cc(-c4ccncc4)oc3c1C)CCC(C)(C)O2 | 5.1 (≈ 16.6 µM) | inactive | – | 2.5 (≈ 8.13 µM) | – | – | –
Cc1c(C)c2c(c(C)c1O)CC[C@@](C)(CCC[C@H](C)CCC[C@H](C)CCCC(C)C)O2 [ALPHA-TOCOPHEROL] | – | inactive | – | 10 (≈ 23.2 µM) | – | – | –
Cc1c2c(c3cc(-c4ccc(NCCCN(C)C)nc4)oc3c1C)CCC(C)(C)O2 | 1.6 (≈ 3.93 µM) | inactive | 5 (≈ 12.3 µM) | 3 (≈ 7.36 µM) | – | Active | Toxic
Cc1c2c(c3cc(-c4ccc(Cl)nc4)oc3c1C)CCC(C)(C)O2 | – | inactive | – | > 10 | – | – | –
Cc1c2c(c3cc(-c4ccc[n+]([O-])c4)oc3c1C)CCC(C)(C)O2 | 5.6 (≈ 17.3 µM) | inactive | 5 (≈ 15.5 µM) | 5 (≈ 15.5 µM) | – | – | –
Cc1c2c(c3cc(C4CCCO4)oc3c1C)CCC(C)(C)O2 (stereo unspecified) | – | inactive | – | > 10 | – | – | –
Cc1c2c(c3cc(-c4ccc(C#N)nc4)oc3c1C)CCC(C)(C)O2 | – | inactive | – | > 10 | – | – | –
Cc1c(C)c2c(c(C)c1O)CCC(C)(C)O2 [APC-100] | – | inactive | – | 10 (≈ 45.4 µM) | – | – | –
Cc1c2c(c3cc(-c4ccccn4)oc3c1C)CCC(C)(C)O2 | – | inactive | – | 100 (≈ 325 µM) | – | – | –
Cc1c2c(c3cc(-c4cnccn4)oc3c1C)CCC(C)(C)O2 | – | inactive | – | 10 (≈ 32.4 µM) | – | – | –
CC1(C)C=Cc2c(ccc3oc(-c4ccncc4)cc23)O1 | 8.7 (≈ 31.4 µM) | inactive | 5 (≈ 18 µM) | 2.5 (≈ 9.01 µM) | – | – | –

Structure (SMILES) | IC50 [1] [µg/mL] | Activity [2] | MIC90 [3] [µg/mL] | MIC95 [4] [µg/mL] | Activity [5] | diameter of the inhibition zone (DIZ) [6] | Activity [7]
CC(=O)OCCCc1c(Br)oc2ccc3c(c12)CCC(C)(C)O3 | – | inactive | – | – | – | – | –
Cc1c2c(c3cc(-c4cccnc4)oc3c1C)CCC(C)(C)O2 | – | inactive | – | 5 (≈ 16.3 µM) | – | – | –
Cc1c2c(c3cc(CCC(=O)N4CCCC4)oc3c1C)CCC(C)(C)O2 | – | inactive | – | 10 (≈ 28.1 µM) | – | – | –
Cc1c2c(c3cc(CCc4cccnc4)oc3c1C)CCC(C)(C)O2 | 7.3 (≈ 21.8 µM) | inactive | 5 (≈ 14.9 µM) | 5 (≈ 14.9 µM) | – | – | –
CC(=O)OCCCc1c(-c2ccncc2)oc2ccc3c(c12)CCC(C)(C)O3 | 14.9 (≈ 39.3 µM) | inactive | 5 (≈ 13.2 µM) | – | – | – | –
Cc1c2c(c3cc(CCC(=O)N4CCOCC4)oc3c1C)CCC(C)(C)O2 | – | inactive | – | 10 (≈ 26.9 µM) | – | – | –
Cc1c2c(c3cc(-c4ccc(-c5nn[nH]n5)nc4)oc3c1C)CCC(C)(C)O2 | – | inactive | – | 10 (≈ 26.6 µM) | – | – | –
Cc1c2c(c3cc(CC#N)oc3c1C)CCC(C)(C)O2 | – | inactive | – | > 10 | – | – | –
CC1(C)CCc2c(ccc3oc4ccccc4c23)O1 | 100 (≈ 396 µM) | inactive | – | 10 (≈ 39.6 µM) | – | – | –
Cc1c(-c2ccncc2)oc2ccc3c(c12)C=CC(C)(C)O3 | 12.8 (≈ 43.9 µM) | inactive | 5 (≈ 17.2 µM) | 5 (≈ 17.2 µM) | – | – | –
CC1(C)CCc2c(ccc3oc(-c4ccncc4)c(CCCO)c23)O1 | > 25 | inactive | – | 5 (≈ 14.8 µM) | – | – | –
Cc1c2c(c3cc(Cc4ccc(Cl)cc4)oc3c1C)CCC(C)(C)O2 | > 100 | inactive | – | 25 (≈ 70.4 µM) | – | – | –
Cc1c2c(c3cc(/C=C/c4cccnc4)oc3c1C)CCC(C)(C)O2 | > 100 | inactive | – | 5 (≈ 15 µM) | – | – | –
Cc1c2c(c3cc(-c4cccnc4)oc3c1C)C(=O)CC(C)(C)O2 | – | inactive | – | > 10 | – | – | –
CC(=O)OCc1cc2c3c(c(C)c(C)c2o1)OC(C)(C)CC3 | – | inactive | – | 10 (≈ 33.1 µM) | – | – | –
Cc1c2c(c3cc(Cc4cccnc4)oc3c1C)CCC(C)(C)O2 | 6.4 (≈ 19.9 µM) | inactive | 5 (≈ 15.6 µM) | 3 (≈ 9.33 µM) | – | – | –
Cc1c2c(c3cc(-c4cccs4)oc3c1C)CCC(C)(C)O2 | > 100 | inactive | – | 6.2 (≈ 19.8 µM) | inactive | – | –
